Measurements from paper PMC8247328 (British Journal of Clinical Pharmacology, 2020).
Where a SMILES comes first, the peptide text is derived from it. [ ]: non-standard residue; d: D form.

Key:
[1] = tested on: mitochondrial function in the visual cortex; assay: 31P-MRS of the visual cortex before, during and after visual stimulation; format: in vivo, human; conditions: Part 2; 25 mg s.c. once daily 28 d; n=11; day 27
How it was run: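 At 3 T, a 6-cm 31P transmit/receive surface coil was placed over the visual cortex, positioned using a 10-mm water sphere on 1H images. Adiabatic pulse-acquire (TR 2 s, flip 90°) FIDs were collected for 4 min at rest (128 averages), 8 min during visual activation (256) and 8 min after (256). Time-domain fitting with prior knowledge gave PCr/ATP, Pi/PCr, Pi/ATP and pH. Scans ran on day −1 and 1.5 h post-dose on day 27; mixed-model ANCOVA used baseline as covariate.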

MPTP‐treated mice = conditions: cited from earlier work
[2] = Plasma pharmacokinetics of SBT-020; format: in vivo, human
How it was run: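 Dosing was subcutaneous once daily. In Part 1, 24-h plasma profiles were taken on day 1 and at steady state (day 7); Part 2 used steady-state troughs only. Plasma aliquots were spiked with 5% aqueous formic acid, and active-arm samples were assayed by validated LC-MS (LLOQ 2.5 ng/mL). Noncompartmental analysis set pre-Cmax values below LLOQ to zero and excluded post-Cmax ones.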

[3] = tested on: mitochondrial function in calf muscle; assay: Dynamic 31P-MRS of calf skeletal muscle; format: in vivo, human
How it was run: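 Calf muscle was scanned by dynamic 31P-MRS at 7 T with a surface coil and an MRI-compatible pedal ergometer, before, during and after exercise (pulse-acquire, 2-s resolution, flip 45°, 1 average). Pi, PCr and ATP peaks were integrated. τPCr came from a monoexponential fit, and pH from the PCr–Pi frequency difference. Scans were repeated after a 10-min break if end-exercise pH was <6.8. Outliers deviating >5% (up to 10%) were removed. Timing: screening and day 7 (Part 1), day −1 and day 27 (Part 2), 1.5 h post-dose. Analysis was ANCOVA; the posthoc split used the pre-dose median.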

[4] = Part 1, 5 mg s.c. once daily 7 d, n=6, day 7
[5] = Part 1, 15 mg s.c. once daily 7 d, n=6, day 7
[6] = Part 1, 25 mg s.c. once daily 7 d, ANCOVA
[7] = Part 1, 25 mg s.c. once daily 7 d, n=6, day 7
[8] = Part 2, 25 mg s.c. once daily 28 d, ANCOVA
[9] = Part 2, 25 mg s.c. once daily 28 d, n=11, day 27

In the case of `N=C(N)NCCC[C@@H](NC(=O)[C@@H](N)Cc1ccccc1)C(=O)N[C@@H](Cc1ccccc1)C(=O)N[C@@H](CCCCN)C(N)=O` [SBT‐020, H‐Phe‐D‐Arg‐Phe‐Lys‐NH2] (H-F[dR]FK-NH2), the “Pi/ATP before visual stimulation (central 31P‐MRS), LS mean” value [1] is reported as 0.2, the “Pi/ATP during visual stimulation (central 31P‐MRS), LS mean” value [1] is reported as 0.2 and the “Pi/ATP during‐after visual stimulation (central 31P‐MRS), LS mean” value [1] is reported as −0.02. For the same compound, the “Pi/ATP during‐before visual stimulation (central 31P‐MRS), LS mean” value [1] was −0.01, the “Pi/PCr after visual stimulation (central 31P‐MRS), LS mean” value [1] was 0.2 and the “Pi/PCr before visual stimulation (central 31P‐MRS), LS mean” value [1] was 0.2. The “Pi/PCr during visual stimulation (central 31P‐MRS), LS mean” value [1] was 0.2, the “Pi/PCr during‐after visual stimulation (central 31P‐MRS), LS mean” value [1] was −0.005 and the “Pi/PCr during‐before visual stimulation (central 31P‐MRS), LS mean” value [1] was −0.006. For the same compound, the “Attenuation of MPTP‐induced dopamine depletion” value (MPTP‐treated mice; MPTP‐treated mice, single dose of 4 mg/kg) was 40%, the “Neuroprotection in the striatum” value (MPTP‐treated mice; acute MPTP model, peripheral administration at 5 mg/kg, ref not given) was “sufficient to achieve neuroprotection” and the “Effect in MPTP‐induced mouse model of Parkinson's disease” value (MPTP‐treated mice; given systemically) was “effective in attenuating injury and improving neurotransmitter release”. The “Exposure higher between day 1 and day 7” value ([2]; Part 1, 25‐mg dose cohort) was “approximately 10%”, the Accumulation ([2]; Part 2, weekly trough samples, 28 days of daily 25 mg s.c.) was “did not accumulate” and the “Median percentage of extrapolated AUC” value ([2]; Part 1 day 7, 15‐mg cohort) was “less than 2%”. The “Apparent elimination half‐life” value ([2]; Part 1 day 7, 15‐mg cohort, mean) was 3.94 h, the “Median percentage of extrapolated AUC” value ([2]; Part 1 day 7, 25‐mg cohort) was “less than 2%” and the Tmax ([2]; human, plasma, sc) was roughly 1 h. The “Dose proportionality of exposure” value ([2]; once daily subcutaneous administration) was “dose‐proportional exposure”, the “τPCr with 31P‐MRS, contrast vs placebo (95% CI)” value (shortened to “τPCr with 31P‐MRS … (95% CI)”) ([3]; Part 1, 5 mg s.c. once daily 7 d, ANCOVA) was 6.505 (−3.4601, 16.4696) P = .1844 s and the “PCr/ATP resting phase 31P‐MRS scan, LS mean” value [3, 4] was 3.7838. For the same compound, the “PCr/pi resting phase 31P‐MRS scan, LS mean” value [3, 4] was 9.9289, the “τPCr with 31P‐MRS, LS mean” value ([3]; Part 1, 5 mg s.c. once daily 7 d, n=6, day 7, 1.5 h post dose) was 40.9016 s and the “τPCr with 31P‐MRS … (95% CI)” value ([3]; Part 1, 15 mg s.c. once daily 7 d, ANCOVA) was 8.807 (−1.0294, 18.6436) P = .0757 s. The “PCr/ATP resting phase 31P‐MRS scan, LS mean” value [3, 5] was 3.8400, the “PCr/pi resting phase 31P‐MRS scan, LS mean” value [3, 5] was 11.5607 and the “τPCr with 31P‐MRS, LS mean” value ([3]; Part 1, 15 mg s.c. once daily 7 d, n=6, day 7, 1.5 h post dose) was 43.2040 s. For the same compound, the “PCr/pi resting phase 31P‐MRS scan, contrast vs placebo (95% CI)” value [3, 6] was 0.7604 (−1.0773, 2.598) P = .3948, the “τPCr with 31P‐MRS … (95% CI)” value [3, 6] was 5.477 (−5.5072, 16.4620) P = .3047 s and the “PCr/ATP resting phase 31P‐MRS scan, LS mean” value [3, 7] was 3.8510. For the same compound, the “PCr/pi resting phase 31P‐MRS scan, LS mean” value [3, 7] was 11.2289, the “τPCr with 31P‐MRS, LS mean” value ([3]; Part 1, 25 mg s.c. once daily 7 d, n=6, day 7, 1.5 h post dose) was 39.8743 s and the “Mean τPCr after 7 days of treatment” value ([3]; Part 1, 5‐mg cohort, baseline mean 41.9) was 42.5 s. For the same compound, the “Mean τPCr after 7 days of treatment” value ([3]; Part 1, 15‐mg cohort, baseline mean 40.0) was 43.1 s, the “Mean τPCr after 7 days of treatment” value ([3]; Part 1, 25‐g cohort (so in the source), baseline mean 39.2) was 38.8 s and the “Effect on τPCr, ∆Ψm and percentage of dysfunctional PBMCs” value ([3]; Part 1, after 7 days of treatment, 5, 15, 25 mg) was “No overall or dose‐related effects”. The “PCr/ATP resting phase 31P‐MRS scan, contrast vs placebo (95% CI)” value [3, 8] was “−.07 (−0.3, 0.2) P = .54”, the “PCr/pi resting phase 31P‐MRS scan, contrast vs placebo (95% CI)” value [3, 8] was 0.1 (−2.0, 2.1) P = .94 and the “τPCr with 31P‐MRS … (95% CI)” value [3, 8] was 2.8 (−9.3, 15.0) P = .63 sec. For the same compound, the “PCr/ATP resting phase 31P‐MRS scan, LS mean” value [3, 9] was 3.7, the “PCr/pi resting phase 31P‐MRS scan, LS mean” value [3, 9] was 10.2 and the “τPCr with 31P‐MRS, LS mean” value ([3]; Part 2, 25 mg s.c. once daily 28 d, n=11, day 27, 1.5 h post dose) was 40.8 s. The “Change of τPCr, posthoc” value ([3]; Part 2, active, high mitochondrial function group (τPCr of < 42.4 s)) was “did not decrease” and the “Effect on τPCr, ∆Ψm and percentage of dysfunctional PBMCs” value ([3]; Part 2, after 28 days of treatment, 25 mg) was “No overall effects”.
